Published values pooled from the literature.
Lines come from different studies, so protocols differ.
MAL12: Alpha-glucosidase MAL12 (MAL12, Saccharomyces cerevisiae S288c, UniProt P53341)
ADRA1A: Alpha-1A adrenergic receptor (ADRA1A, Homo sapiens, UniProt P35348)

| Compound | target | assay | conditions | inhibition [%] |
| --- | --- | --- | --- | --- |
| O=c1c(O)c(-c2ccc(O)c(O)c2)oc2cc(O)cc(O)c12 | MAL12 | enzyme activity, inhibitor, absorbance | 50 µM | 98.7 |
| COc1cc2c3c(c1OC)-c1c(OC)ccc(N4CCOCC4)c1CC3N(C)CC2 (stereo not shown) | ADRA1A | ligand displacement, radioligand | 10 µM | 65 |
| O=c1c(O)c(-c2ccc(O)c(O)c2)oc2c(Br)c(O)c(Br)c(O)c12 | MAL12 | enzyme activity, inhibitor, absorbance | 50 µM | 95.8 |
| NC/C(=C\F)COc1cccc(Cn2c(=S)[nH]c(=O)c3[nH]cnc32)c1 | Histamine H2 receptor (HRH2, Homo sapiens, UniProt P25021) | ligand displacement, radioligand | 10 µM | < 50 |
| O=c1cc(-c2ccc(O)cc2)oc2cc(O)cc(O)c12 | MAL12 | enzyme activity, inhibitor, absorbance | 50 µM | 78.6 |
| CCCCCCCCCCCC(=O)OCC(C)(C)CC1=C(O)C(=O)c2ccccc2C1=O | MAL12 | enzyme activity, inhibitor | 50 µM | > 70 |
| COc1cc2c3c(c1OC)-c1c(OC)ccc(Cl)c1CC3N(C)CC2 (racemic) | ADRA1A | ligand displacement, radioligand | 10 µM | 99 |
| COc1cc(O)c2c(c1)oc(=O)c1c3cc(O)c(O)cc3oc21 | MAL12 | enzyme activity, inhibitor, absorbance | 128 µM | ~90 |
| COc1cc2c3c(c1OC)-c1c(OC)ccc(Br)c1CC3N(C)CC2 (stereo not shown) | ADRA1A | ligand displacement, radioligand | 10 µM | 95 |
| C#Cc1cc(-c2cc(Nc3nc(N[C@@H](C)c4ccc(F)cn4)ncc3Cl)n[nH]2)ccc1C=O | Tyrosine-protein kinase Lyn (LYN, Homo sapiens, UniProt P07948) | enzyme activity, inhibitor | 0.2 µM | 89.2 |
| C[C@H]1O[C@H](O[C@H]2[C@H](O)[C@@H](O)[C@@H](O[C@H]3[C@H](O)[C@@H](O)C(O)O[C@@H]3CO)O[C@@H]2CO)[C@H](O)[C@@H](O)[C@@H]1N[C@H]1C=C(CO)[C@@H](O)[C@H](O)[C@H]1O (stereo partly shown) | MAL12 | enzyme activity, inhibitor, absorbance | 50 µM | 37.9 |
| CC[N+]1(C)CCc2cc(OC)c(OC)c3c2C1Cc1cccc(OC)c1-3 (stereo not shown) | ADRA1A | ligand displacement, radioligand | 10 µM | 13 |
| CCCCCCCCCCCCCCCCCC(=O)OCC(C)(C)CC1=C(O)C(=O)c2ccccc2C1=O | MAL12 | enzyme activity, inhibitor | 50 µM | > 70 |
